Test results taken from ChEMBL document CHEMBL1134055, “The synthesis of amino-acid functionalized beta-carbolines as topoisomerase II inhibitors” (2001).

What follows are compounds tested on PC-3 (assay: In vitro cell growth inhibition of PC3 cell line determined using non-radioactive cell proliferation assay at a dose of 10 uM).
Format: functional, Homo sapiens
Method in brief: (§1)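 Tetrazolium-type colorimetric proliferation assay (CellTiter 96 AQueous, non-radioactive); cells treated at 10, 50 and 100 µM; read as percent cell survival. All points in quadruplicate. Vehicle control DMSO (0.20%); m-AMSA (20, 40 µM) as reference control.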

For `COC(=O)[C@@H](Cc1ccccc1)NC(=O)[C@@H]1Cc2c([nH]c3ccccc23)[C@@H](c2cc(OC)c(O)c(OC)c2)N1`, the Cell survival was over 100%.
`COC(=O)[C@H](CC(C)C)NC(=O)[C@@H]1Cc2c([nH]c3ccccc23)[C@@H](c2cc(OC)c(O)c(OC)c2)N1` was tested, and the Cell survival was over 100%.

In order of rising Cell survival:
1. COC(=O)[C@@H](NC(=O)[C@@H]1Cc2c([nH]c3ccccc23)[C@@H](c2cc(OC)c(O)c(OC)c2)N1)C(C)C  91.9%
2. COC(=O)[C@H](CCSC)NC(=O)[C@@H]1Cc2c([nH]c3ccccc23)[C@@H](c2cc(OC)c(O)c(OC)c2)N1  96.7%
3. COC(=O)CNC(=O)[C@@H]1Cc2c([nH]c3ccccc23)[C@@H](c2cc(OC)c(O)c(OC)c2)N1  99.7%
4. COC(=O)[C@H](CO)NC(=O)[C@@H]1Cc2c([nH]c3ccccc23)[C@@H](c2cc(OC)c(O)c(OC)c2)N1  99.7%

What follows are compounds tested on NCI-H520 (assay: In vitro cell growth inhibition of H520 cell line determined using Non-Radioactive Cell Proliferation Assay at a dose of 100 uM).
Format: functional, Homo sapiens
Method in brief: as §1

In order of rising Cell survival:
1. COC(=O)[C@@H](Cc1ccccc1)NC(=O)[C@@H]1Cc2c([nH]c3ccccc23)[C@@H](c2cc(OC)c(O)c(OC)c2)N1  6.7%
2. COC(=O)[C@H](CO)NC(=O)[C@@H]1Cc2c([nH]c3ccccc23)[C@@H](c2cc(OC)c(O)c(OC)c2)N1  79.6%
3. COC(=O)[C@H](CCSC)NC(=O)[C@@H]1Cc2c([nH]c3ccccc23)[C@@H](c2cc(OC)c(O)c(OC)c2)N1  79.9%
4. COC(=O)[C@H](CC(C)C)NC(=O)[C@@H]1Cc2c([nH]c3ccccc23)[C@@H](c2cc(OC)c(O)c(OC)c2)N1  83.2%
5. COC(=O)[C@@H](NC(=O)[C@@H]1Cc2c([nH]c3ccccc23)[C@@H](c2cc(OC)c(O)c(OC)c2)N1)C(C)C  93.6%

Compound `COC(=O)CNC(=O)[C@@H]1Cc2c([nH]c3ccccc23)[C@@H](c2cc(OC)c(O)c(OC)c2)N1` has a Cell survival of over 100%.

The compounds below were run on PC-3 (assay: In vitro cell growth inhibition of PC3 cell line determined using non-radioactive cell proliferation assay at a dose of 100 uM).
Format: functional, Homo sapiens
Method in brief: as §1

In order of falling Cell survival:
1. COC(=O)[C@@H](NC(=O)[C@@H]1Cc2c([nH]c3ccccc23)[C@@H](c2cc(OC)c(O)c(OC)c2)N1)C(C)C  95.3%
2. COC(=O)CNC(=O)[C@@H]1Cc2c([nH]c3ccccc23)[C@@H](c2cc(OC)c(O)c(OC)c2)N1  88.8%
3. COC(=O)[C@H](CC(C)C)NC(=O)[C@@H]1Cc2c([nH]c3ccccc23)[C@@H](c2cc(OC)c(O)c(OC)c2)N1  87.6%
4. COC(=O)[C@H](CCSC)NC(=O)[C@@H]1Cc2c([nH]c3ccccc23)[C@@H](c2cc(OC)c(O)c(OC)c2)N1  76.8%
5. COC(=O)[C@@H](Cc1ccccc1)NC(=O)[C@@H]1Cc2c([nH]c3ccccc23)[C@@H](c2cc(OC)c(O)c(OC)c2)N1  63.6%

`COC(=O)[C@H](CO)NC(=O)[C@@H]1Cc2c([nH]c3ccccc23)[C@@H](c2cc(OC)c(O)c(OC)c2)N1` gave a Cell survival of over 100%.

These compounds were tested on PC-3 (assay: In vitro cell growth inhibition of PC3 cell line determined using Non-Radioactive Cell Proliferation Assay at a dose of 50 uM).
Format: functional, Homo sapiens
Method in brief: as §1

With `COC(=O)[C@@H](Cc1ccccc1)NC(=O)[C@@H]1Cc2c([nH]c3ccccc23)[C@@H](c2cc(OC)c(O)c(OC)c2)N1` the Cell survival was over 100%.
In the case of `COC(=O)CNC(=O)[C@@H]1Cc2c([nH]c3ccccc23)[C@@H](c2cc(OC)c(O)c(OC)c2)N1`, the Cell survival is reported as over 100%.

In order of falling Cell survival:
1. COC(=O)[C@H](CC(C)C)NC(=O)[C@@H]1Cc2c([nH]c3ccccc23)[C@@H](c2cc(OC)c(O)c(OC)c2)N1  98.7%
2. COC(=O)[C@H](CO)NC(=O)[C@@H]1Cc2c([nH]c3ccccc23)[C@@H](c2cc(OC)c(O)c(OC)c2)N1  98.5%
3. COC(=O)[C@@H](NC(=O)[C@@H]1Cc2c([nH]c3ccccc23)[C@@H](c2cc(OC)c(O)c(OC)c2)N1)C(C)C  93.1%
4. COC(=O)[C@H](CCSC)NC(=O)[C@@H]1Cc2c([nH]c3ccccc23)[C@@H](c2cc(OC)c(O)c(OC)c2)N1  88.2%

What follows are compounds tested on NCI-H520 (assay: In vitro cell growth inhibition of H520 cell line determined using non-radioactive cell proliferation assay at a dose of 10 uM).
Format: functional, Homo sapiens
Method in brief: as §1

In order of rising Cell survival:
1. COC(=O)[C@@H](Cc1ccccc1)NC(=O)[C@@H]1Cc2c([nH]c3ccccc23)[C@@H](c2cc(OC)c(O)c(OC)c2)N1  77.6%
2. COC(=O)[C@H](CC(C)C)NC(=O)[C@@H]1Cc2c([nH]c3ccccc23)[C@@H](c2cc(OC)c(O)c(OC)c2)N1  84%
3. COC(=O)[C@H](CO)NC(=O)[C@@H]1Cc2c([nH]c3ccccc23)[C@@H](c2cc(OC)c(O)c(OC)c2)N1  87%
4. COC(=O)[C@@H](NC(=O)[C@@H]1Cc2c([nH]c3ccccc23)[C@@H](c2cc(OC)c(O)c(OC)c2)N1)C(C)C  87.6%
5. COC(=O)[C@H](CCSC)NC(=O)[C@@H]1Cc2c([nH]c3ccccc23)[C@@H](c2cc(OC)c(O)c(OC)c2)N1  99.2%

Work on `COC(=O)CNC(=O)[C@@H]1Cc2c([nH]c3ccccc23)[C@@H](c2cc(OC)c(O)c(OC)c2)N1` yielded a Cell survival of over 100%.

These compounds were tested on NCI-H520 (assay: In vitro cell growth inhibition of H520 cell line determined using non-radioactive cell proliferation assay at a dose of 50 uM).
Format: functional, Homo sapiens
Method in brief: as §1

In order of rising Cell survival:
1. COC(=O)[C@@H](Cc1ccccc1)NC(=O)[C@@H]1Cc2c([nH]c3ccccc23)[C@@H](c2cc(OC)c(O)c(OC)c2)N1  33%
2. COC(=O)[C@@H](NC(=O)[C@@H]1Cc2c([nH]c3ccccc23)[C@@H](c2cc(OC)c(O)c(OC)c2)N1)C(C)C  85.4%
3. COC(=O)[C@H](CC(C)C)NC(=O)[C@@H]1Cc2c([nH]c3ccccc23)[C@@H](c2cc(OC)c(O)c(OC)c2)N1  89.2%
4. COC(=O)[C@H](CO)NC(=O)[C@@H]1Cc2c([nH]c3ccccc23)[C@@H](c2cc(OC)c(O)c(OC)c2)N1  90%
5. COC(=O)[C@H](CCSC)NC(=O)[C@@H]1Cc2c([nH]c3ccccc23)[C@@H](c2cc(OC)c(O)c(OC)c2)N1  91.2%

`COC(=O)CNC(=O)[C@@H]1Cc2c([nH]c3ccccc23)[C@@H](c2cc(OC)c(O)c(OC)c2)N1` showed a Cell survival of over 100%.
